Assays:
[1] = Single-dose intravenous pharmacokinetics in dog; format: in vivo, Beagle dog; conditions: male, plasma
Outline: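 Three male Beagles in a cross-over design with 7-day wash-out between dosing events. The intravenous solution was PEG400/N-methylpyrrolidone/50 mmol/L TRIS-HCl pH 8.3 (1:1:2 v/v/v). Plasma stored at −20°C. T1/2 = ln(2)/λz; AUC by log-linear trapezoidal rule.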

[2] = Plasma exposure in the 8-day mechanistic follow-up study in male rats; format: in vivo, Sprague-Dawley rat; conditions: for AUC: male, Sprague-Dawley, plasma, oral; for AUC / AUC0‐24 h (day 1) / AUC0‐24 h (day 8/28): rat; for AUC0‐24 h (day 1) / AUC0‐24 h (day 8/28): males, 8-day study
total P450 [3] = test: Total P450 concentration in liver microsomes of the 4-week rat toxicity study; format: in vivo, Sprague-Dawley rat; conditions: 4 weeks
Outline: (§1)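 Microsomes were made from pooled liver (1.5–2 g per dose group) of 4-week toxicity studies, including vehicle controls. Tissue homogenised in ice-cold 50 mmol/L Tris-HCl pH 7.4 with 250 mmol/L sucrose, spun at 9000 g then 100 000 g (4°C), and the pellet washed in 100 mmol/L pyrophosphate pH 7.25 with 1 mmol/L EDTA. Total P450 by carbon monoxide spectrophotometric assay.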

Cyp3a1 [4] = test: Taqman mRNA upregulation in rat liver, 4-week toxicity study; format: in vivo, Sprague-Dawley rat
Outline: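 Livers came from satellite-group rats of both sexes (n = 5–6) in the 4-week study, dosed once daily at 0, 50, 150, 450 or 1500 mg/kg in modified gelatine. Transcripts quantified by comparative Ct, normalised to 18S and to vehicle-treated controls; fold change = 2−ΔΔCT.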

Cyp3a1 [5] = test: Taqman mRNA upregulation in rat liver, 8-day mechanistic follow-up study; format: in vivo, Sprague-Dawley rat; conditions: male rats, 8-day follow-up study, relative to vehicle control
Outline: (§2)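 Male Sprague-Dawley rats (n = 4) were given 0, 5, 15 or 50 mg/kg daily for 8 days as a suspension in modified gelatine. Liver transcripts were normalised to 18S and to vehicle-treated rats by the ΔΔCT method; fold = 2−ΔΔCT.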

Cyp3a2 = test: as above; format: in vivo, Sprague-Dawley rat; conditions: male rats, 8-day follow-up study, relative to vehicle control
Outline: as §2

total P450 [6] = test: Total P450 concentration in liver microsomes of the 4-week dog toxicity study; format: in vivo, Beagle dog; conditions: 4 weeks
Outline: as §1

CYP3A4 [7] = test: Induction of P450 mRNA in human hepatocytes; format: cell-based; conditions: 10 µmol/L
Outline: (§3)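 Three human hepatocyte batches were cultured as monolayers and treated for 48–89 h with test compound, diluted 1000-fold from DMSO stock, or vehicle. Medium with fresh drug renewed every 24 h; rifampicin and omeprazole served as positive controls. CYP mRNA then measured.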

CYP2C9 = test: Induction of P450 mRNA in human hepatocytes; format: cell-based; conditions: up to 10 µmol/L
Outline: as §3

[8] = target: T1, human pregnane X receptor (Homo sapiens, UniProt O75469); test: PXR reporter-gene assay in green monkey kidney CV-1 cells; format: cell-based
T1 sequence (O75469 1-434): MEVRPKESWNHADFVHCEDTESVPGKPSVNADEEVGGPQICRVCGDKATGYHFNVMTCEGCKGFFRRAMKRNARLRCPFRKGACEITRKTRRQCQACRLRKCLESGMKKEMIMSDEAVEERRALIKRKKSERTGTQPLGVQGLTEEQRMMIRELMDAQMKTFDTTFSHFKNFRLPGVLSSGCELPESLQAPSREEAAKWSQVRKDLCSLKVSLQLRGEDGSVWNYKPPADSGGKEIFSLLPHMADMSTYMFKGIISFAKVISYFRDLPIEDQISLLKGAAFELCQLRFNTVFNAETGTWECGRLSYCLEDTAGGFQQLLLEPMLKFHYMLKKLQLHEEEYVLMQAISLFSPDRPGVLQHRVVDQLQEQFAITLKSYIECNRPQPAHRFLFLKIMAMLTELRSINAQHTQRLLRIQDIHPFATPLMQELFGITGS
Outline: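 CV-1 cells were grown 3 days in DMEM/F12 with charcoal-treated FBS, then seeded at 25 000/well and lipofected with hPXR expression vector (0.1 ng), CYP3A4-luciferase reporter (20 ng) and β-galactosidase vector (60 ng). After 24 h, cells were treated 24 h in triplicate with 0.03–30 µmol/L test compound or rifampicin in delipidated charcoal-treated FBS medium. Luciferase normalised to β-galactosidase, expressed as fold over DMSO.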

[9] = man, therapeutic dose of 10 mg; clinical trials ref 19; cited from earlier work
CYP3A4 [10] = conditions: clinical trials, man, 10 mg; cited from earlier work
[11] = test system: hepatic OATP transporters; conditions: partitions into liver by passive diffusion; cited from earlier work

## CCCNS(=O)(=O)Nc1ncnc(OCCOc2ncc(Br)cn2)c1-c1ccc(Br)cc1 [macitentan]
[1]; Beagle, 0.1 mg/kg
  AUC: 320 ng·h/mL
  Vd: 1.2 L/kg
  clearance: 5.2 mL/min/kg
  half-life: 3.9 h
[1]; Beagle, 0.3 mg/kg
  AUC: 910 ng·h/mL
  Vd: 1.1 L/kg
  clearance: 5.7 mL/min/kg
  half-life: 4.3 h
[1]; beagle
  half-life: 3.9 to 4.3 h
[2]; male rats, 3 mg/kg
  change in AUC0‐24h after 8 days treatment: No change
[2]; male rats, 50 mg/kg, different macitentan batches (particle size)
  AUC0‐24h (day 1) as percent of the AUC0‐24h (day 1) in the 4‐week study: 13%
[2]; 15 mg/kg
  AUC: 20300 ng·h/mL
[2]; 50 mg/kg
  AUC: 26800 ng·h/mL
[2]; 3 mg/kg daily oral
  AUC0‐24 h (day 1): 3.09 μg/mL"h
  AUC0‐24 h (day 8/28): 3.05 μg/mL"h
[2]; 15 mg/kg daily oral
  AUC0‐24 h (day 1): 20.3 μg/mL"h
  AUC0‐24 h (day 8/28): 12.3 μg/mL"h
[2]; 50 mg/kg daily oral
  AUC0‐24 h (day 1): 26.8 μg/mL"h
  AUC0‐24 h (day 8/28): 16.8 μg/mL"h
Total P450 [3]; female rats, macitentan 50 mg/kg daily
  P450 (total, liver microsomes): 1.05 nmol/mg
Total P450 [3]; female rats, macitentan 150 mg/kg daily
  P450 (total, liver microsomes): 1.15 nmol/mg
Total P450 [3]; female rats, macitentan 450 mg/kg daily
  P450 (total, liver microsomes): 1.18 nmol/mg
Total P450 [3]; female rats, macitentan 1500 mg/kg daily
  P450 (total, liver microsomes): 0.90 nmol/mg
Total P450 [3]; male rats, macitentan 50 mg/kg daily
  P450 (total, liver microsomes): 1.35 nmol/mg
Total P450 [3]; male rats, macitentan 150 mg/kg daily
  P450 (total, liver microsomes): 1.41 nmol/mg
Total P450 [3]; male rats, macitentan 450 mg/kg daily
  P450 (total, liver microsomes): 1.33 nmol/mg
Total P450 [3]; male rats, macitentan 1500 mg/kg daily
  P450 (total, liver microsomes): 1.45 nmol/mg
Cyp3a1 [4]; female rats, 50 mg/kg daily, 4-week study, relative to vehicle control
  Upregulation of Cyp3a1 mRNA: 12.1 ± 4.4
Cyp3a1 [4]; female rats, 150 mg/kg daily, 4-week study, relative to vehicle control
  Upregulation of Cyp3a1 mRNA: 38.3 ± 10.7
Cyp3a1 [4]; female rats, 450 mg/kg daily, 4-week study, relative to vehicle control
  Upregulation of Cyp3a1 mRNA: 55.3 ± 13.1
Cyp3a1 [4]; female rats, 1500 mg/kg daily, 4-week study, relative to vehicle control
  Upregulation of Cyp3a1 mRNA: 106 ± 34
Cyp3a1 [4]; female rats, 1500 mg/kg, 4 weeks, vs control
  Upregulation of Cyp3a1 mRNA: 106 fold
Cyp3a1 [4]; male rats, 50 mg/kg daily, 4-week study, relative to vehicle control = 1.00
  Upregulation of Cyp3a1 mRNA: 2.17 ± 0.37
Cyp3a1 [4]; male rats, 150 mg/kg daily, 4-week study, relative to vehicle control
  Upregulation of Cyp3a1 mRNA: 3.51 ± 1.36
Cyp3a1 [4]; male rats, 450 mg/kg daily, 4-week study, relative to vehicle control
  Upregulation of Cyp3a1 mRNA: 4.87 ± 0.51
Cyp3a1 [4]; male rats, 1500 mg/kg daily, 4-week study, relative to vehicle control
  Upregulation of Cyp3a1 mRNA: 9.96 ± 4.18
Cyp3a1 [4]; male rats, 1500 mg/kg, 4 weeks
  increase of Cyp3a1 mRNA vs control: about 10 fold
Cyp3a1 [5]; 5 mg/kg daily
  Upregulation of Cyp3a1 mRNA: 1.66 ± 0.75
Cyp3a1 [5]; 15 mg/kg daily
  Upregulation of Cyp3a1 mRNA: 2.53 ± 2.02
Cyp3a1 [5]; 50 mg/kg daily
  Upregulation of Cyp3a1 mRNA: 6.04 ± 3.00
Cyp3a2; 5 mg/kg daily
  Upregulation of Cyp3a2 mRNA: 1.46 ± 0.18
Cyp3a2; 15 mg/kg daily
  Upregulation of Cyp3a2 mRNA: 2.37 ± 1.43
Cyp3a2; 50 mg/kg daily
  Upregulation of Cyp3a2 mRNA: 4.04 ± 0.98
Total P450 [6]; female dogs, macitentan 5 mg/kg daily
  P450 (total, liver microsomes): 0.63 nmol/mg
Total P450 [6]; female dogs, macitentan 50 mg/kg daily
  P450 (total, liver microsomes): 0.87 nmol/mg
Total P450 [6]; female dogs, macitentan 500 mg/kg daily
  P450 (total, liver microsomes): 0.84 nmol/mg
Total P450 [6]; male dogs, macitentan 5 mg/kg daily
  P450 (total, liver microsomes): 0.50 nmol/mg
Total P450 [6]; male dogs, macitentan 50 mg/kg daily
  P450 (total, liver microsomes): 0.73 nmol/mg
Total P450 [6]; male dogs, macitentan 500 mg/kg daily
  P450 (total, liver microsomes): 1.00 nmol/mg
CYP3A4 [7]
  increase in CYP3A4 mRNA vs DMSO control: about 11 fold
CYP2C9
  change in CYP2C9 mRNA expression: No change
[8]
  EC50: 1.2 µM
[9]
  plasma exposure (AUC0‐24h): 5400 ng·h/mL
CYP3A4 [10]
  effect on the pharmacokinetics of the sensitive CYP3A4 substrate sildenafil: neither changed the pharmacokinetics
[11]
  substrate of hepatic OATP transporters: not a substrate of hepatic OATP transporters
